The results in this text go back to ChEMBL document CHEMBL3526048, “In vitro metabolism of rivoglitazone, a novel peroxisome proliferator-activated receptor γ agonist, in rat, monkey, and human liver microsomes and freshly isolated hepatocytes” (Drug Metab Dispos, 2011).

Each structure is given as a SMILES string.

The target of data set [1] is T1, Cytochrome P450 3A4 (Homo sapiens, UniProt P08684). Nature of the data set: Activity of human CYP3A4 expressed in microsomes isolated from baculovirus infected insect cell assessed as enzyme-mediated 3-(4-((6-methoxy-1-methyl-1H-benzo[d]imidazol-2-yl)methoxy)phenyl)-2-(methylthio)propanamide formation at 20 uM after 2 hrs by radio-HPLC/LC-MS/MS analysis in presence of NADPH-generating system/SAM. The format is ADME.

Data set [2] can be described thus: Drug metabolism in monkey hepatocytes assessed as formation of (2S,3S,4S,5R,6R)-3,4,5-trihydroxy-6-(5-(4-((6-methoxy-1-methyl-1H-benzo[d]imidazol-2-yl)methoxy)benzyl)-2,4-dioxothiazolidin-3-yl)tetrahydro-2H-pyran-2-carboxylic acid at 30 uM after 3 hrs by radio-HPLC/LC-MS/MS analysis in presence of UDPGA and UDPGA/SAM. The settings on record: cynomolgus monkey.
The next data set concerns Liver microsome. As to the kind of experiment: Drug metabolism in Sprague-Dawley rat liver microsomes assessed as formation of 5-(4-((6-hydroxy-1-methyl-1H-benzo[d]imidazol-2-yl)methoxy)benzyl)thiazolidine-2,4-dione at 20 uM after 2 hrs by radio-HPLC/LC-MS/MS analysis in presence of NADPH-generating system and NADPH-generating system/SAM. The format is ADME. In general terms: Microsomes from liver hold many membrane-bound enzymes, among them those of drug oxidation.

For data set [3], the target named is T1, Cytochrome P450 3A4. Nature of the data set: Activity of human CYP3A4 expressed in microsomes isolated from baculovirus infected insect cell assessed as enzyme-mediated 3-(4-((6-methoxy-1-methyl-1H-benzo[d]imidazol-2-yl)methoxy)phenyl)-2-(methylthio)propanoic acid formation at 20 uM after 2 hrs by radio-HPLC/LC-MS/MS analysis in presence of NADPH-generating system/SAM and UDPGA/SAM. Type of data set: ADME.

Data set [4] concerns the target T2, UDP-glucuronosyltransferase 1A10 (Homo sapiens, UniProt Q9HAW8).
T2 sequence (Q9HAW8 whole entry): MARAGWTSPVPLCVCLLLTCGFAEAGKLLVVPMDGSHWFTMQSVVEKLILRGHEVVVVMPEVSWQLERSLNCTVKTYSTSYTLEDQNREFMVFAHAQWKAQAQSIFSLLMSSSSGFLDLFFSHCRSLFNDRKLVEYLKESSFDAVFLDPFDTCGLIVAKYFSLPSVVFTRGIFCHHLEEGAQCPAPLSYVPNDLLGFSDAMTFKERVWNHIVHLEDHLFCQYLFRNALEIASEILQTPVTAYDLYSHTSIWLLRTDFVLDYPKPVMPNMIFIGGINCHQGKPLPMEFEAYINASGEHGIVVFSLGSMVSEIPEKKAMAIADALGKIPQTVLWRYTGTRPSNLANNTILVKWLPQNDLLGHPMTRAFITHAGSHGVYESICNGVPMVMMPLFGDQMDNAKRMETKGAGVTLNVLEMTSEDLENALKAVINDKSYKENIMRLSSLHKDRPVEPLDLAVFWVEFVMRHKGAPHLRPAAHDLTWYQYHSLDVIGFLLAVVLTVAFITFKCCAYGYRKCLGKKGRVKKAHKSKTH
Nature of the data set: Activity of human UGT1A10 expressed in microsomes isolated from baculovirus infected insect cell assessed as enzyme-mediated (2S,3S,4S,5R,6R)-3,4,5-trihydroxy-6-(5-(4-((6-methoxy-1-methyl-1H-benzo[d]imidazol-2-yl)methoxy)benzyl)-2,4-dioxothiazolidin-3-yl)tetrahydro-2H-pyran-2-carboxylic acid formation at 20 uM after 4 hrs by radio-HPLC/LC-MS/MS analysis in presence of UDPGA. The format is ADME. In short, it runs like this: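 Alamethicin (50 μg/mg protein, 15 min on ice) pretreated expressed human UGT microsomes (1 mg/ml protein) from baculovirus-infected insect cells. Incubation with [¹⁴C]rivoglitazone (20 μM) in 100 mM Tris-HCl (pH 7.5) with 10 mM MgCl₂, started by 5 mM UDPGA, 4 h at 37°C with shaking. UGT insect-cell control supersomes were run alongside. Acetonitrile stop, concentrated supernatant analysed by radio-HPLC, LC-MS and LC-MS/MS.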

Data set [5] has as its target T3, UDP-glucuronosyltransferase 2B17 (Homo sapiens, UniProt O75795).
T3 sequence (O75795 whole entry): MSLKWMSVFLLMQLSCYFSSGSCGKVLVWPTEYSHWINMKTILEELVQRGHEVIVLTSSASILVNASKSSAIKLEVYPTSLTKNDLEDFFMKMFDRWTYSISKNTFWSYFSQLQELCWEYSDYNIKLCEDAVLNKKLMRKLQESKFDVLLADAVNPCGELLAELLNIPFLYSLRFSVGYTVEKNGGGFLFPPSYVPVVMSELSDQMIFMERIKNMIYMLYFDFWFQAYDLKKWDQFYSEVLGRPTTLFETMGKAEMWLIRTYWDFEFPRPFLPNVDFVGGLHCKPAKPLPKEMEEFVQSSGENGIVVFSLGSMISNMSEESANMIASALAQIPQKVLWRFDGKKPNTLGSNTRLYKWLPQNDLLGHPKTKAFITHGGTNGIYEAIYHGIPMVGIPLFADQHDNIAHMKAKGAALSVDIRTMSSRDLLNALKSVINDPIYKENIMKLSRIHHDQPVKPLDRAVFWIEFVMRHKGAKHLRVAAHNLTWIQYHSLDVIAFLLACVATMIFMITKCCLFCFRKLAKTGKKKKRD
Nature of the data set: Activity of human UGT2B17 expressed in microsomes isolated from baculovirus infected insect cell assessed as enzyme-mediated (2S,3S,4S,5R,6R)-6-((1-carboxy-2-(4-((6-methoxy-1-methyl-1H-benzo[d]imidazol-2-yl)methoxy)phenyl)ethylthio)carbonylamino)-3,4,5-trihydroxytetrahydro-2H-pyran-2-carboxylic acid formation at 20 uM after 4 hrs by radio-HPLC/LC-MS/MS analysis in presence of UDPGA. Type of data set: ADME.

Data set [6] has as its target T4, Cytochrome P450 2C9 (Homo sapiens, UniProt P11712). Nature of the data set: Activity of human CYP2C9 expressed in microsomes isolated from baculovirus infected insect cell assessed as enzyme-mediated 2-mercapto-3-(4-((6-methoxy-1-methyl-1H-benzo[d]imidazol-2-yl)methoxy)phenyl)propanamide formation at 20 uM after 2 hrs by radio-HPLC/LC-MS/MS analysis in presence of NADPH-generating system and NADPH-generating system/SAM. The format is ADME.

For data set [7], the target named is T4, Cytochrome P450 2C9. Nature of the data set: Activity of human CYP2C9 expressed in microsomes isolated from baculovirus infected insect cell assessed as enzyme-mediated 3-(4-((6-methoxy-1-methyl-1H-benzo[d]imidazol-2-yl)methoxy)phenyl)-2-(methylthio)propanamide formation at 20 uM after 2 hrs by radio-HPLC/LC-MS/MS analysis in presence of NADPH-generating system/SAM. The format is ADME.

Data set [8] in a line: Drug metabolism in human hepatocytes assessed as formation of 3-(4-((6-methoxy-1-methyl-1H-benzo[d]imidazol-2-yl)methoxy)phenyl)-2-(methylsulfonyl)propanamide at 30 uM after 3 hrs by radio-HPLC/LC-MS/MS analysis in presence of NADPH-generating system/SAM. Type of data set: ADME, cell-based, Hepatocyte.
Data set [9] in a line: Drug metabolism in cynomolgus monkey liver microsomes assessed as formation of 2-mercapto-3-(4-((6-methoxy-1-methyl-1H-benzo[d]imidazol-2-yl)methoxy)phenyl)propanoic acid at 20 uM after 2 to 4 hrs by radio-HPLC/LC-MS/MS analysis in presence of UDPGA, UDPGA/SAM and NADPH-generating system. The format is ADME, Macaca fascicularis.
Data set [10] has as its system Hepatocyte (Macaca fascicularis). Nature of the data set: Drug level in monkey hepatocytes treated with [14C]-rivoglitazone at 30 uM after 3 hrs by radio-HPLC/LC-MS/MS analysis in presence of UDPGA, UDPGA/SAM and NADPH-generating system. To be noted: cynomolgus monkey.

T4 sequence (P11712 whole entry): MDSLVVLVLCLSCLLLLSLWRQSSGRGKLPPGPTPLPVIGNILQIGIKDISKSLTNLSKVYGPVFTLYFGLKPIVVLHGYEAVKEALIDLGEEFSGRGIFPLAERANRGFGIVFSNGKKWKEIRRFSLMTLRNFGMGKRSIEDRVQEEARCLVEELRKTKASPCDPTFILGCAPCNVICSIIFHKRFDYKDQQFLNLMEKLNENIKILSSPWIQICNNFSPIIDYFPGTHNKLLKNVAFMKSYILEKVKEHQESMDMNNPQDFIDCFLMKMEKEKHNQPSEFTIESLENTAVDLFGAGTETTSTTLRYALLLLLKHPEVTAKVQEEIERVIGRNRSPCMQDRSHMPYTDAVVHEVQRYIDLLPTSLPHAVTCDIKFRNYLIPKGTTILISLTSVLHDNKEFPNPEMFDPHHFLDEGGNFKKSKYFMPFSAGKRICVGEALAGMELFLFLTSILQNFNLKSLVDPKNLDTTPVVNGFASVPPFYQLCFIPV
T1 sequence (P08684 whole entry): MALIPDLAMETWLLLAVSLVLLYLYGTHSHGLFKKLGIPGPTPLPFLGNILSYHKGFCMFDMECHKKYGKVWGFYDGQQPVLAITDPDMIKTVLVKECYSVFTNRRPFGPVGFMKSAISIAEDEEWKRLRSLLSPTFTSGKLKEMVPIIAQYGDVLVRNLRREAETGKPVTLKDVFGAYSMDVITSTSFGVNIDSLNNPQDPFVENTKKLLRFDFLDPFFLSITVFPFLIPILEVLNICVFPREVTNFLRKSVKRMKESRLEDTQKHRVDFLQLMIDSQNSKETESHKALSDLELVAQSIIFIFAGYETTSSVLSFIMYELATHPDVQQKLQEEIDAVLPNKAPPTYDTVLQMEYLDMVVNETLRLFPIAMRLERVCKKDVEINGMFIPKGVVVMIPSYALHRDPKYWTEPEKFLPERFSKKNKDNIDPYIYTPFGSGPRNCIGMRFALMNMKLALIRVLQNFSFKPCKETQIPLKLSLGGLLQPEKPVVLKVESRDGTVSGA

Turning to `COc1ccc2nc(COc3ccc(C[14CH]4SC(=O)NC4=O)cc3)n(C)c2c1.Cl` (racemic), the Drug metabolism entry is “metabolite_not_detected” at Cytochrome P450 3A4 [1]; “metabolite_detected” in data set [2]; “metabolite_detected” with Liver microsome; “metabolite_not_detected” on Cytochrome P450 3A4 [3]; “metabolite_not_detected” in [4]; “metabolite_not_detected” in [5]. The Drug metabolism result was “metabolite_detected” on Cytochrome P450 2C9 [6], “metabolite_not_detected” on Cytochrome P450 2C9 [7], “metabolite_detected” in [8] and “metabolite_detected” in data set [9].

Take `COc1ccc2nc(COc3ccc(CC(S)C(=O)O)cc3)n(C)c2c1` (stereo unspecified): in [10], the Drug metabolism result is given as “metabolite_not_detected”.
